We go through two compounds from BindingDB's records for doi:10.1016/j.bmcl.2018.04.005 (Shanghai Institute of Materia Medica, 2018).

In the test the target is T1, Sortase family protein (Staphylococcus aureus, UniProt Q9S446).
T1 sequence (Q9S446 whole entry): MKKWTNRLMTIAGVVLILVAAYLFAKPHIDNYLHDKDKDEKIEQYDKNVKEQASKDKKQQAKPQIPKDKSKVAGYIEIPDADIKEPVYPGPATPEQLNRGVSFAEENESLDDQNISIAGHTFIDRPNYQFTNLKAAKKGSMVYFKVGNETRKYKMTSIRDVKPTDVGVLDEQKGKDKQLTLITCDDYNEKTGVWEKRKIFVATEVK
Briefly: Inhibition of Staphylococcus aureus SrtA deltaN24 mutant assessed as decrease in transpeptidation of IsdA (64 to 323 residues) incubated for 1.25 hrs in presence of NH2-Gly3 nucleophile by SDS-PAGE method. A digest of the protocol:
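Recombinant, affinity-purified IsdA64-323 (a natural SrtA substrate from S. aureus) is incubated with purified SrtAΔN24 and NH2-Gly3 nucleophile, with or without test compound. Cleavage at the sorting signal gives the transpeptidation product, which is resolved by SDS-PAGE. Inhibition is judged from partial or complete blockade of product formation. Used as a counter-screen against FRET false positives.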

The IC50 is the midpoint of a concentration-inhibition curve. Take `CC(C)=CC[C@H](O)c1cc(O)c2c(c1O)C(=O)C=CC2=O`: the IC50 turned out to be 5 µM.

Consider `CC(C)C=CC(=O)c1cc(O)c2c(O)ccc(O)c2c1O` [5,8-Dihydroxy-2-(1-hydroxy-4-methyl-pent-3-enyl)-[1,4]naphthoquinone], for which the IC50 turned out to be 5 µM.
